Test results from publication PMC8592089 (SLAS discovery : advancing life sciences R & D, 2020).
Entries after “also recorded” stand apart in the source; their conditions may differ. Like-named read-outs stand apart in the source and are kept apart here.

T1: PABPN1 (Homo sapiens, UniProt Q86U42)
T1 sequence (Q86U42 1-306): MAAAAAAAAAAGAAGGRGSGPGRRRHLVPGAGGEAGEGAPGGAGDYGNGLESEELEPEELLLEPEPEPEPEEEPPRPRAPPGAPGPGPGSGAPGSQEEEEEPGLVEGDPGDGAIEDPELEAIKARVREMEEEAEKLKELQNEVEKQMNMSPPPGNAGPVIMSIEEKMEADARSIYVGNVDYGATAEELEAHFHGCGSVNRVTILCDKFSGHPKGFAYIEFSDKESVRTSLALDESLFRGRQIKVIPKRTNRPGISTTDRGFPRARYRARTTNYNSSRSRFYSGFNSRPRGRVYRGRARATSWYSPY

T2: PABPN1 (UniProt Q86U42 1-306)
T2 sequence: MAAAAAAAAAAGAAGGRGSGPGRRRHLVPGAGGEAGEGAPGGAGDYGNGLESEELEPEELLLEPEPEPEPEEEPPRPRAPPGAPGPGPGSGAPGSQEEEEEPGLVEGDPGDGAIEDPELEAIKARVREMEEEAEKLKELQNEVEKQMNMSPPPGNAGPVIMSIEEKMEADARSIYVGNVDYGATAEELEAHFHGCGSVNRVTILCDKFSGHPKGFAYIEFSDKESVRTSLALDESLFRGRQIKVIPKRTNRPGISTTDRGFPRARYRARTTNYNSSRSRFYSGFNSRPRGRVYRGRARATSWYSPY

T3: MSUT2 ZF (zinc finger domain) (UniProt Q6PJT7 595-719)
T3 sequence: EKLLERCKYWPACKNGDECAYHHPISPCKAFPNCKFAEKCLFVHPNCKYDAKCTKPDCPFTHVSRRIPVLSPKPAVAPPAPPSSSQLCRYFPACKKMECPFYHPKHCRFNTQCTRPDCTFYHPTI


Key:
PABPN1 [1] = target: T1, PABPN1; test: AlphaScreen specificity counterscreen against PABPN1; type: binding; conditions: AlphaScreen IC50 MSUT2 compared with PABPN1, in words
How it was run: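 GST-tagged PABPN1 and MSUT2 zinc-finger construct were expressed in E. coli BL21(DE3) and purified on glutathione-sepharose. AlphaScreen was run in AlphaLISA universal buffer plus 100 mM NaCl with donor beads (10 μg/mL), 250 nM biotinylated poly(A) RNA and 250 nM GST-MSUT2. Compound was pin-added, incubated 30 min at RT in the dark, then acceptor beads were added for 60 min. IC50 was from a four-parameter fit, N=3.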

MSUT2 [2] = test: Fluorescence polarization orthogonal assay, FAM-poly; type: binding
How it was run: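 GST-MSUT2 zinc finger (E. coli BL21(DE3), glutathione-purified) at 125 nM was mixed with 10 nM FAM-poly(A) RNA in PBS, and compound was added. Incubation was 20 min at room temperature, protected from light. Read at ex 485/20, em 528/20; buffer-only background was subtracted and polarization calculated as (F∥−F⊥)/(F∥+F⊥). A parallel run included DTT. N=3 without DTT, N=2 with DTT.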

HEK-293 cells = test: Cytotoxicity screen, CellTiter-Glo cell viability; type: cell-based, human; conditions: HEK cell model, in words
MSUT2 [3] = conditions: read-out: Kd of MSUT2 for poly(A); cited from earlier work
PABPN1 [4] = target: T2, PABPN1; test: competition
[5] = target: T3, MSUT2 ZF (zinc finger domain); test: competition
[6] = read-out: IC50 (FP = FP assay), without DTT, 125 nM MSUT2, 10 nM FAM-RNA
[7] = read-out: IC50 (FP+DTT = FP in the presence of reducing agent DTT), with DTT

Specificity for MSUT2 versus PABPN1 (PABPN1 [1]) | IC50 (MSUT2 [2]; [6]) | IC50 (MSUT2 [2]; [7]) | Molecule | Effect on cell viability (toxicity) (HEK-293 cells) | other results
low specificity for MSUT2 | 1320 nM | 1560 nM | O=C1C(Cl)=C(Cl)C(=O)c2c(O)ccc(O)c21 [2,3-Dichloro-5,8-dihydroxynapthoquinone, 2,3-dichloro-5,8-dihydroxynapthoquinone] | – | –
nonspecifically inhibited MSUT2 | 7110 nM | 7190 nM | O=C(O)C1=CC(=C(c2ccc(O)c(C(=O)O)c2)c2ccc(O)c(C(=O)O)c2)C=CC1=O [Aurin tricarboxylic acid, aurin tricarboxylic acid] | relatively high toxicity at high concentrations | –

Continued, molecule first:

Molecule | Specificity for MSUT2 versus PABPN1 (PABPN1 [1]) | IC50 (MSUT2 [2]; [6]) | IC50 (MSUT2 [2]; [7]) | Effect on cell viability (toxicity) (HEK-293 cells) | other results
O=S(=O)(O)c1cc(N=C=S)ccc1C=Cc1ccc(N=C=S)cc1S(=O)(=O)O [DIDS, 4,4′-diisothiocyanostilbene-2,2′-sulfonic acid] | low specificity for MSUT2; also recorded: twofold reduction in potency against PABPN1 | 6320 nM | 6020 nM | relatively nontoxic at all doses tested | –
O=c1c2ccccc2[se]n1-c1ccccc1 [ebselen] | – | – | – | – | Inhibitory effect in FP assay in the presence of DTT (MSUT2 [2]; with reducing agent DTT): abolished the inhibitory effect
poly(A) | – | – | – | – | Kd (MSUT2 [3]): 60 ± 15 nM
AAAAAAAAAAAAAAA (ssRNA) [unlabeled poly(A) 15-mer] | – | – | – | – | IC50 (PABPN1 [4]): 803 nM; IC50 [5]: 198 nM
